Test results published in paper PMC9290681 (British Journal of Pharmacology, 2020).

How the values were obtained:
TRPM3α2 +3 = TRPM3α2 +3 (Mus musculus, UniProt J9SQF3, INS1087AAA); assay: Whole-cell patch clamp, insertion mutant TRPM3α2 +3; type: cell-based; conditions: PS 40 μM, n=5
[1] = molecular target: TRPM3α1 and TRPM3α2 co-expressed (Mus musculus, UniProt J9SQF3); assay: Calcium microfluorimetry, HEK293 cells co-transfected with TRPM3α1 and TRPM3α2; type: cell-based; conditions: PS 40 μM, Clt 10 μM; TRPM3α2 cDNA 0.5 μg with TRPM3α1 cDNA 0, 1.5 and 3 μg
[2] = molecular target: TRPM3α2_D1064_A_P1065 (TRPM3α2 +1) (Mus musculus, UniProt J9SQF3, INS1087A); assay: Whole-cell patch clamp, insertion mutant TRPM3α2 +1; type: cell-based; conditions: for block of clotrimazole-evoked currents / block of pregnenolone sulphate-induced currents: isosakuranetin 5 μM, diclofenac 100 μM, primidone 25 μM
TRPM3α1 [3] = molecular target: T1, TRPM3α1 (Mus musculus, UniProt J9SQF3); assay: Calcium microfluorimetry, HEK293T cells transiently transfected with TRPM3α1; type: cell-based; conditions: for intracellular calcium response: PS 40 μM, Nif 50 μM, Clt 10 μM, CIM0216 1 μM, Fura-2; for calcium signal at high agonist concentrations: PS 50, 100 and 200 μM, Nif 100 and 200 μM
[4] = molecular target: TRPM3α2 D1064_AA_P1065 (TRPM3α2 +2) (Mus musculus, UniProt J9SQF3, INS1087AA); assay: Whole-cell patch clamp, insertion mutant TRPM3α2 +2; type: cell-based; conditions: PS 40 μM, n=4
TRPM3α1 Δ6b = TRPM3α1 Δ6b (Mus musculus, UniProt J9SQF3, DEL1071-1076); assay: Whole-cell patch clamp, deletion mutant TRPM3α1 Δ6b; type: cell-based; conditions: for block of clotrimazole-activated currents: Clt 10 μM, isosakuranetin 5 μM, diclofenac 100 μM, primidone 25 μM
TRPM3α1 Δ6a = TRPM3α1 Δ6a (Mus musculus, UniProt J9SQF3, DEL1065-1070); assay: Whole-cell patch clamp, deletion mutant TRPM3α1 Δ6a; type: cell-based; conditions: PS 40 μM, n=4
TRPM3α1 Δ3a = assay: Whole-cell patch clamp, deletion mutant TRPM3α1 Δ3a; type: cell-based, mouse; conditions: n=5
TRPM3α2 +4 = TRPM3α2 +4 (Mus musculus, UniProt J9SQF3, INS1087AAAA); assay: Whole-cell patch clamp, insertion mutant TRPM3α2 +4; type: cell-based; conditions: PS 40 μM, n=6
TRPM3α2 = TRPM3α2 (Mus musculus, UniProt J9SQF3); assay: Whole-cell patch clamp, HEK293T cells expressing TRPM3α2; type: cell-based, murine; conditions: for block of CIM0216-induced currents: isosakuranetin 5 μM, diclofenac 100 μM, primidone 25 μM
TRPM3α1 Δ3c = assay: Whole-cell patch clamp, deletion mutant TRPM3α1 Δ3c; type: cell-based, mouse; conditions: n=5
TRPM3α1 A1077P (α1 A‐P) = TRPM3α1 A1077P (α1 A‐P) (Mus musculus, UniProt J9SQF3, A1077P); assay: Whole-cell patch clamp, mutant TRPM3α1 A1077P; type: cell-based; conditions: PS 40 μM, n=6
TRPM3α1 Δ3d = assay: Whole-cell patch clamp, deletion mutant TRPM3α1 Δ3d; type: cell-based, mouse; conditions: for block of clotrimazole-activated currents: isosakuranetin 5 μM, diclofenac 100 μM, primidone 25 μM
[5] = tested on: short pore loop TRPM3α variants (α2–α6); type: cell-based, mouse; conditions: PS 40 μM, Nif 50 μM; all isoforms α2–α6
In short: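 HEK293T cells transiently transfected 48 h before imaging were loaded with Fura-2 AM for 20 min at 37°C. Ratios at 340/380 nm excitation were converted to absolute calcium by Grynkiewicz calibration. Response was taken as maximum minus basal during the stimulus. Only cells responding to a final ionomycin challenge were counted. At least three independent coverslips were used.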

TRPM3α1 Δ3b = assay: Whole-cell patch clamp, deletion mutant TRPM3α1 Δ3b; type: cell-based, mouse; conditions: n=5
TRPM3α2 +5 = TRPM3α2 +5 (Mus musculus, UniProt J9SQF3, INS1087AAAAA); assay: Whole-cell patch clamp, insertion mutant TRPM3α2 +5; type: cell-based; conditions: PS 40 μM, n=4
TRPM3α1 Δ12 = TRPM3α1 Δ12 (Mus musculus, UniProt J9SQF3, DEL1065-1076); assay: Whole-cell patch clamp, deletion mutant TRPM3α1 Δ12; type: cell-based; conditions: PS 40 μM, n=6
TRPM3α1 [6] = molecular target: T1, TRPM3α1; assay: Whole-cell patch clamp, HEK293T cells expressing TRPM3α1; type: cell-based; conditions: for whole-cell current increase: Nif 50 μM; for whole-cell current increase / block of CIM0216-induced currents / block of clotrimazole-induced currents: ±80 mV; for block of CIM0216-induced currents: CIM0216 1 μM, isosakuranetin 5 μM; for block of CIM0216-induced currents / block of clotrimazole-induced currents: diclofenac 100 μM, primidone 25 μM; for block of clotrimazole-induced currents: Clt 10 μM
[7] = molecular target: T2, short pore loop TRPM3α isoforms (α2–α6) (Mus musculus, UniProt J9SQF3); assay: Whole-cell patch clamp, HEK293T cells expressing short pore loop TRPM3α isoforms; type: cell-based; conditions: PS 40 μM, Clt 10 μM; ±80 mV
T2 sequence (J9SQF3 852-1200 limits assumed): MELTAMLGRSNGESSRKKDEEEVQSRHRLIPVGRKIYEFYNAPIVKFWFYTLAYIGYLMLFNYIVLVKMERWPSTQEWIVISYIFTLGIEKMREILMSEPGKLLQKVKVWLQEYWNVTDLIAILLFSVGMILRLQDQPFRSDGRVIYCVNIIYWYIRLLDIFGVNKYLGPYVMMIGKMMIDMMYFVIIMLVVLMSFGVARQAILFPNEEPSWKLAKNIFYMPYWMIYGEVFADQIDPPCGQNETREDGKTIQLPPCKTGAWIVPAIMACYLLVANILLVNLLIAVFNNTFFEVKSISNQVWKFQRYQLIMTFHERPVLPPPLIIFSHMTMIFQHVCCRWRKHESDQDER

CC(=O)[C@H]1CC[C@H]2[C@@H]3CC=C4C[C@@H](OS(=O)(=O)[O-])CC[C@]4(C)[C@H]3CC[C@]12C.[Na+] [pregnenolone sulphate, Pregnenolone sulphate sodium salt]
PS +80 mV ΔI density (TRPM3α2 +3; +80 mV): 7.8 ± 2.0 pA/pF | PS −80 mV ΔI density (TRPM3α2 +3; −80 mV): −1.3 ± 0.4 pA/pF | calcium increase in co-expressing cells versus TRPM3α2 alone [1]: significantly reduced | PS +80 mV ΔI density ([2]; PS 40 μM, +80 mV, n=4): 45.2 ± 18.6 pA/pF | PS −80 mV ΔI density ([2]; PS 40 μM, −80 mV, n=4): −2.2 ± 0.6 pA/pF | intracellular calcium response (TRPM3α1 [3]): did not induce any detectable calcium rise | calcium signal at high agonist concentrations (TRPM3α1 [3]): did not induce any detectable calcium signal | PS +80 mV ΔI density ([4]; +80 mV): 1.2 ± 0.6 pA/pF | PS −80 mV ΔI density ([4]; −80 mV): −0.1 ± 0.2 pA/pF | PS +80 mV ΔI density (TRPM3α1 Δ6b; PS 40 μM, +80 mV, n=5): 0.3 ± 0.1 pA/pF | PS −80 mV ΔI density (TRPM3α1 Δ6b; PS 40 μM, −80 mV, n=5): −0.2 ± 0.02 pA/pF | PS +80 mV ΔI density (TRPM3α1 Δ6a; +80 mV): 0.25 ± 0.2 pA/pF | PS −80 mV ΔI density (TRPM3α1 Δ6a; −80 mV): −0.05 ± 0.3 pA/pF | PS +80 mV ΔI density (TRPM3α1 Δ3a; PS 40 μM, +80 mV): 0.01 ± 0.2 pA/pF | PS −80 mV ΔI density (TRPM3α1 Δ3a; PS 40 μM, −80 mV): 0.3 ± 0.3 pA/pF | PS +80 mV ΔI density (TRPM3α2 +4; +80 mV): 1.1 ± 0.4 pA/pF | PS −80 mV ΔI density (TRPM3α2 +4; −80 mV): −0.3 ± 0.2 pA/pF | PS +80 mV ΔI density (TRPM3α2; PS 40 μM, +80 mV, n=11): 38.1 ± 12.9 pA/pF | PS −80 mV ΔI density (TRPM3α2; PS 40 μM, −80 mV, n=11): −1.9 ± 0.5 pA/pF | PS +80 mV ΔI density (TRPM3α1 Δ3c; PS 40 μM, +80 mV): −0.1 ± 0.1 pA/pF | PS −80 mV ΔI density (TRPM3α1 Δ3c; PS 40 μM, −80 mV): 0.2 ± 0.1 pA/pF | PS +80 mV ΔI density (TRPM3α1 A1077P (α1 A‐P); +80 mV): −0.4 ± 0.6 pA/pF | PS −80 mV ΔI density (TRPM3α1 A1077P (α1 A‐P); −80 mV): −0.1 ± 0.3 pA/pF | PS +80 mV ΔI density (TRPM3α1 Δ3d; PS 40 μM, +80 mV, n=5): 0.04 ± 0.3 pA/pF | PS −80 mV ΔI density (TRPM3α1 Δ3d; PS 40 μM, −80 mV, n=5): 0.01 ± 0.04 pA/pF | intracellular calcium response [5]: robust calcium responses | PS +80 mV ΔI density (TRPM3α1 Δ3b; PS 40 μM, +80 mV): −0.5 ± 0.4 pA/pF | PS −80 mV ΔI density (TRPM3α1 Δ3b; PS 40 μM, −80 mV): 0.1 ± 0.04 pA/pF | PS +80 mV ΔI density (TRPM3α2 +5; +80 mV): 1.2 ± 0.6 pA/pF | PS −80 mV ΔI density (TRPM3α2 +5; −80 mV): −0.1 ± 0.1 pA/pF | PS +80 mV ΔI density (TRPM3α1 Δ12; +80 mV): 35.6 ± 13.9 pA/pF | PS −80 mV ΔI density (TRPM3α1 Δ12; −80 mV): −3.8 ± 1.7 pA/pF | inhibition of clotrimazole-activated currents by co-application (TRPM3α1 [6]; PS 40 μM on Clt 10 μM currents, at +80 mV): 10.5 ± 5.1% | whole-cell current increase (TRPM3α1 [6]; PS 40 μM): did not evoke any increase in current amplitude | PS +80 mV ΔI density (TRPM3α1 [6]; PS 40 μM, +80 mV, n=5): −1.0 ± 0.85 pA/pF | PS −80 mV ΔI density (TRPM3α1 [6]; PS 40 μM, −80 mV, n=5): 0.2 ± 0.1 pA/pF | whole-cell current increase [7]: robust current increases

COC(=O)C1=C(C)NC(C)=C(C(=O)OC)C1c1ccccc1[N+](=O)[O-] [nifedipine, Nifedipine]
intracellular calcium response (TRPM3α1 [3]): did not induce any detectable calcium rise | calcium signal at high agonist concentrations (TRPM3α1 [3]): did not induce any detectable calcium signal | intracellular calcium response [5]: robust calcium responses | whole-cell current increase (TRPM3α1 [6]; PS 40 μM): without effect

Clc1ccccc1C(c1ccccc1)(c1ccccc1)n1ccnc1 [clotrimazole, Clotrimazole]
Clt +80 mV ΔI density (TRPM3α1 Δ3a; Clt 10 μM, +80 mV): 430.6 ± 74.8 pA/pF | Clt −80 mV ΔI density (TRPM3α1 Δ3a; Clt 10 μM, −80 mV): −355.3 ± 55.5 pA/pF | Clt +80 mV ΔI density (TRPM3α1 Δ3c; Clt 10 μM, +80 mV): 242.5 ± 17.2 pA/pF | Clt −80 mV ΔI density (TRPM3α1 Δ3c; Clt 10 μM, −80 mV): −225.3 ± 13.8 pA/pF | Clt +80 mV ΔI density (TRPM3α1 Δ3d; Clt 10 μM, +80 mV, n=5): 269.2 ± 55.2 pA/pF | Clt −80 mV ΔI density (TRPM3α1 Δ3d; Clt 10 μM, −80 mV, n=5): −259.7 ± 53.1 pA/pF | Clt +80 mV ΔI density (TRPM3α1 Δ3b; Clt 10 μM, +80 mV): 149.2 ± 21.2 pA/pF | Clt −80 mV ΔI density (TRPM3α1 Δ3b; Clt 10 μM, −80 mV): −122.8 ± 13.9 pA/pF

O=C(O)Cc1ccccc1Nc1c(Cl)cccc1Cl [diclofenac, Diclofenac]
block of clotrimazole-evoked currents [2]: ineffective | block of pregnenolone sulphate-induced currents [2]: fully block | block of clotrimazole-activated currents (TRPM3α1 Δ6b): only a partial block | block of CIM0216-induced currents (TRPM3α2; CIM0216 1 μM, ±80 mV): full block | block of clotrimazole-activated currents (TRPM3α1 Δ3d; Clt 10 μM): only a partial block | block of CIM0216-induced currents (TRPM3α1 [6]): full block | block of clotrimazole-induced currents (TRPM3α1 [6]): only partially blocked

CCC1(c2ccccc2)C(=O)NCNC1=O [primidone, Primidone]
block of clotrimazole-evoked currents [2]: ineffective | block of pregnenolone sulphate-induced currents [2]: fully block | block of clotrimazole-activated currents (TRPM3α1 Δ6b): only a partial block | block of CIM0216-induced currents (TRPM3α2; CIM0216 1 μM, ±80 mV): full block | block of clotrimazole-activated currents (TRPM3α1 Δ3d; Clt 10 μM): only a partial block | block of CIM0216-induced currents (TRPM3α1 [6]): full block | block of clotrimazole-induced currents (TRPM3α1 [6]): only partially blocked

Cc1cc(NC(=O)C(c2ccccc2)N2CCCc3ccccc32)no1 (stereo not drawn) [CIM0216]
intracellular calcium response (TRPM3α1 [3]): sizable increases in intracellular calcium | whole-cell current increase (TRPM3α2; CIM0216 1 μM, ±80 mV): robust increase in both inward and outward currents | EC50 (TRPM3α1 [6]; read-out: EC50 of current activation, CIM0216, outwardly rectifying currents): 570 ± 50 nM
